These results are taken from ChEMBL document CHEMBL1153794, “Oleanane-type triterpenoids from Aceriphyllum rossii and their cytotoxic activity” (J Nat Prod, 2009).

One test deals with MCF7. Briefly: Cytotoxic activity against human MCF7 cells after 48 hrs by MTT assay. It is filed as functional, cell-based. The following applies: MCF7, 48 h. Summed up:
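Modified MTT assay. Viable cells seeded at 1 × 10^4 per well in growth medium and incubated at 37 °C, 5% CO2. Samples dissolved in DMSO and diluted in growth medium to final concentrations of 5.0–150 µM. Optical density read on a microplate reader; IC50 values derived.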

Test [1] is described as follows: Cytotoxicity activity against mouse LLC cells after 48 hrs by MTT assay. Particulars: Lewis lung carcinoma.

The structures appear in SMILES notation.

As to `C[C@@]1(C(=O)O)CC[C@]2(C)CC[C@]3(C)C(=CC[C@@H]4[C@@]5(C)CC[C@@H](O)[C@@](C)(C(=O)O)[C@@H]5CC[C@]43C)[C@@H]2C1`, the IC50 is 62.4 µM in the test with MCF7 and 47.8 µM in test [1].
The corresponding values for `CC1(C)CC[C@]2(C)CC[C@]3(C(=O)O)C(=CC[C@@H]4[C@@]5(C)CC[C@H](O)C(C)(C)[C@@H]5CC[C@]43C)[C@@H]2C1` are more than 150 µM and 7.63 µM.
The corresponding values for `CC1(C)CC[C@]2(C)CC[C@]3(C(=O)O)C(=CC[C@@H]4[C@@]5(C)CC[C@H]6OC(C)(C)OC[C@@]6(C)[C@@H]5CC[C@]43C)[C@@H]2C1` are more than 150 µM and more than 150 µM.
On the same counts, the results for `CC1(C)CC[C@]2(C)CC[C@]3(C(=O)O)C(=CC[C@@H]4[C@@]5(C)CC[C@@H](O)[C@@](C)(CO)[C@@H]5CC[C@]43C)[C@@H]2C1` [ACERIPHYLLIC ACID A] are more than 150 µM and 8.36 µM.
On to `CC(=O)O[C@@H]1CC[C@@]2(C)[C@@H](CC[C@]3(C)[C@@H]2CC=C2[C@@H]4CC(C)(C)CC[C@]4(C)CC[C@]23C(=O)O)[C@]1(C)C(=O)O`, for which the IC50 in the test with MCF7 was 58.4 µM; in test [1] it was more than 150 µM.
With `CC(=O)O[C@@H]1CC[C@@]2(C)[C@@H](CC[C@]3(C)[C@@H]2CC=C2[C@@H]4C[C@](C)(C(=O)O)CC[C@]4(C)CC[C@]23C)[C@]1(C)C(=O)O`, the IC50 (in the test on MCF7; in test [1]) was more than 150 µM in each case.
On to `CC1(C)[C@@H](O)CC[C@]2(C)[C@H]3CC=C4[C@@H]5C[C@](C)(C(=O)O)CC[C@]5(C)CC[C@@]4(C)[C@]3(C)CC[C@@H]12`, for which the IC50 was more than 150 µM in the test on MCF7 and 16.6 µM in test [1].
The corresponding values for `CC1(C)CC[C@]2(C)CC[C@]3(C(=O)O)C(=CC[C@@H]4[C@@]5(C)CC[C@@H](O)[C@@](C)(C=O)[C@@H]5CC[C@]43C)[C@@H]2C1` are 47 µM and 39.2 µM.
The corresponding values for `CC1(C)CC[C@]2(C)CC[C@]3(C(=O)O)C(=CC[C@@H]4[C@@]5(C)CCC(=O)[C@@](C)(CO)[C@@H]5CC[C@]43C)[C@@H]2C1` are 39.2 µM and 6.56 µM.
The corresponding values for `CC1(C)CC[C@]2(C)CC[C@]3(C(=O)O)C(=CC[C@@H]4[C@@]5(C)CCC(=O)C(C)(C)[C@@H]5CC[C@]43C)[C@@H]2C1` are 53.6 µM and more than 150 µM.
Regarding `CC1(C)CC[C@]2(C(=O)O)CC[C@]3(C)C(=CC[C@@H]4[C@@]5(C)CC[C@H](O)C(C)(C)[C@@H]5CC[C@]43C)[C@@H]2C1` [OLEANOLIC_ACID], the IC50 (with MCF7; in test [1]) was more than 150 µM in each case.
Consider `CC1(C)CC[C@]2(C)CC[C@]3(C(=O)O)C(=CC[C@@H]4[C@@]5(C)CC[C@@H](OC(=O)/C=C/c6ccc(O)c(O)c6)C(C)(C)[C@@H]5CC[C@]43C)[C@@H]2C1`, for which the IC50 (in the test on MCF7; in test [1]) was more than 150 µM each time.
Take `C[C@@]1(C(=O)O)CC[C@]2(C)CC[C@]3(C)C(=CC[C@@H]4[C@@]5(C)CC[C@H](O)[C@@](C)(CO)[C@@H]5CC[C@]43C)[C@@H]2C1`: the IC50 is 107 µM in the test with MCF7 and more than 150 µM in test [1].
Regarding `C[C@@]1(C(=O)O)CC[C@]2(C)CC[C@]3(C)C(=CC[C@@H]4[C@@]5(C)CC[C@H](O)[C@@](C)(C(=O)O)[C@@H]5CC[C@]43C)[C@@H]2C1`, the IC50 (with MCF7; in test [1]) was more than 150 µM in each case.
